Experimental data collected from several papers.
Compare with care: the assays were run in different laboratories.
Target: Serine/threonine-protein kinase Nek6 (NEK6, Homo sapiens, UniProt Q9HC98)

O=c1[nH]c2ccccc2n1C1CCN(Cc2ccc(-c3[nH]c4cc5ncnc5cc4nc3-c3ccccc3)cc2)CC1
remaining signal (cell-free assay; 0.5 µM): 98.2%

Cn1cc(-c2cccc(N3CCc4c(sc5c4CC(C)(C)C5)C3=O)c2CO)cc(Nc2ccncn2)c1=O
inhibition (enzyme activity; inhibitor; 1 µM): 4%

Cc1nn(C)cc1-c1nc2c(N3CCN(Cc4ccc(Cl)cc4)CC3)c(Cl)cnc2[nH]1
remaining binding (binding; competition with immobilised ligand; 1 µM): 100%

O=C1Nc2ccc3ncsc3c2/C1=C/c1cnc[nH]1
remaining activity (enzyme activity; inhibitor; 0.5 µM): 93.2%

Cn1cc(-c2cc(F)cc(N3CCn4c(cc5c4CCCC5)C3=O)c2CO)cc(Nc2ccc(N3CCN(C4COC4)CC3)cn2)c1=O
inhibition (enzyme activity; inhibitor; 0.1 µM): 6%

COc1cc(Nc2ncc(F)c(Nc3ccc4c(n3)NC(=O)C(C)(C)O4)n2)cc(OC)c1OC
inhibition (binding; competition with immobilised ligand; 10 µM): 100%

N#CC1(c2ccccn2)CCN(Cc2cc(C(=O)O)c(=O)n3ccccc23)CC1
remaining binding (cell-free assay; competition with immobilised ligand; 1 µM): 100%

COc1ncccc1-c1cnn2ccc(N3CCN(C(=O)OC(C)C)CC3)nc12
remaining binding (binding; competition with immobilised ligand; 1 µM): 68%

Cn1cncc1[C@](O)(COc1ccc(C#N)cc1-c1ccc(OC(F)(F)F)cc1)c1ccc(C#N)cc1
remaining binding (cell-free assay; competition with immobilised ligand; 1 µM): 95%

Nc1ncc(-c2nc(N3CCOCC3)nc(N3CCOCC3)n2)c(C(F)F)n1
remaining binding (binding; competition with immobilised ligand; 10 µM): 100%
